ABHD4 inh: ABHD4 inhibitors, primary screen, biochemical, fluorescence polarization, mouse | (Lyso)-N-acylphosphatidylethanolamine lipase (Mus musculus), Q8VD66 | purified mABHD4, FP-Rh probe fluorescence polarization | inhibition, % at 8.92 µM | 0.54% of 370,000 active;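 active = inhibition exceeding the mean over every tested compound plus 3 SD, cut at about 30% in these data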;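 also: 0% = plate median of compound wells and 100% = S159A mutant with DMSO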
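Assay system: mouse ABHD4 enzyme, wild type / Also added: fluorescent activity-based probe FP-Rh / Doses: single nominal dose of 8.92 µM, 0.89% DMSO final / Timing: 45 min compound pre-incubation plus 60 min probe step, 25 °C / Signal: FP readout, ex 525 nm / em 598 nm / Control set: S159A mutant/DMSO as 100%, compound-well median as 0%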
DAGLB inhibitor: DAGLB lipase inhibitors, primary screen, biochemical, fluorescence, HTS; HEK293T DAGLB membrane lysate, EnzChek fluorogenic substrate; Diacylglycerol lipase-beta (Homo sapiens), Q8NCG7; 0.059% of 340,000 active; inhibition, % at 5.17 µM; in the data active = inhibition above about 34%;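 also: 0% = enzyme with vehicle and 100% = wells lacking enzyme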
SIAE inh: human SIAE inhibitors, primary screen, biochemical, fluorescence polarization, FP-Rh probe, 1536-well HTS; Sialate O-acetylesterase (Homo sapiens), Q9HAT2; SIAE FP-Rh probe binding; inhibition, % at 9.66 µM; 0.69% of 370,000 active;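 active = inhibition above a cutoff: mean of compounds within the control limits plus 3 SD of those, cut at about 17% in these data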;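 also: 0% = plate median of compound wells and 100% = probe without SIAE protein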
TCR CD3 inh: inhibitors of human TCR-CD3 interaction, primary screen, biochemical, fluorescence, TAMRA-labeled TCR probe; T-cell receptor (TCR); inhibition, % at 9.4 µM; 0.37% of 360,000 active; AID 651800, 2012; in the data active = inhibition above about 19%;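 also: recombinant mutant TCR 2C K166C tagged with TAMRA read by polarization; 0% = receptor in buffer alone and 100% = receptor with positive control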
HTRA1 inh: HTRA1 serine protease inhibitors, primary screen, biochemical, fluorescence polarization, HTS; Q92743; recombinant HTRA1, FP-rhodamine activity-based probe; inhibition, % at 5.96 µM; 0.5% of 340,000 active; in the data active = inhibition above about 36%;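 also: 0% = enzyme with DMSO and 100% = wells lacking enzyme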
Target sequence (Q92743 whole entry, looked up): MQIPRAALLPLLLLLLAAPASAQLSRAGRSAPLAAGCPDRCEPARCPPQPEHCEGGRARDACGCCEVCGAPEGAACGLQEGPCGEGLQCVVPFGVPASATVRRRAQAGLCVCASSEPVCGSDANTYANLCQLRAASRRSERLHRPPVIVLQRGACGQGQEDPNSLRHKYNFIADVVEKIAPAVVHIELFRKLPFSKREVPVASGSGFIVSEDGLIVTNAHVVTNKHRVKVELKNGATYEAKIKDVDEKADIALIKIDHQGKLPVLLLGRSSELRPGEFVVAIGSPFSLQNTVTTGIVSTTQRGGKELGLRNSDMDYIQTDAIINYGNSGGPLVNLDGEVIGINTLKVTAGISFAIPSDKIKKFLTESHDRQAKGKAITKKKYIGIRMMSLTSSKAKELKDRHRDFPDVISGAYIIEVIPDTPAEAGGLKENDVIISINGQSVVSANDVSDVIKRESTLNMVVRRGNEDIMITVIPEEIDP
ABHD4 confirm: ABHD4 inhibitors, retest, confirmation, biochemical, fluorescence polarization, mouse; shares compounds with ABHD4 inh; purified mABHD4, FP-Rh probe fluorescence polarization; inhibition, % at 8.92 µM; 55% of 1,800 active; AID 720658, 2013;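 active = mean inhibition across replicates above the hit cutoff set in the primary screen, cut at about 30% in these data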;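 also: 0% = wild-type ABHD4 with DMSO and 100% = catalytically dead S159A mutant with DMSO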
Active calls of the source: *; i = inactive; / = no result shown; ! = repeats disagree. In the library only some 1.6% were active in any assay of this set; here they are far more common.

SMILES	ABHD4 inh	DAGLB inhibitor	SIAE inh	TCR CD3 inh	HTRA1 inh	ABHD4 confirm
O=C1CC(Nc2ccc(N3CCOCC3)cc2)C(=O)N1CCc1ccccc1 (stereo not drawn)	33*	5	17	-1	12	4
O=C(NC1CCCCC1)c1ccc(S(=O)(=O)N2CCCCC2)cc1	-5	-2	6	-8	-1	/
O=C(NCCCO)c1ccc2nc(-c3ccco3)c(-c3ccco3)nc2c1	37*	2	9	9	9	4
C/C=C/c1ccc([C@H]2[C@@H](CN(CC(C)C)S(=O)(=O)c3ccccc3[N+](=O)[O-])N(C(=O)Nc3cccc(OC)c3)[C@H]2CO)cc1	-16	/	-12	/	/	/
Cc1cc(N/N=C/c2cccc(F)c2)nc(NCc2ccccc2)n1	39*	-6	-4	10	-25	39*
Brc1ccc(-c2csc3[n+]2CCCCC3)cc1	3	-2	-2	-6	2	/
Cc1ccc(C=Nn2c(-c3n[nH]c4c3CCC4)n[nH]c2=S)s1	-4	/	3	/	/	/
CC(C)(C)C(=O)COC(=O)c1c2c(nc3ccccc13)CCC2	7	-1	-4	-1	3	/
CCOC(=O)C1CCN(C2=C(NS(=O)(=O)c3ccc(Cl)cc3)C(=O)c3ccccc3C2=O)CC1	41*	22	7	3	29	58*
O=C1S/C(=C\C=C\c2ccco2)C(=O)N1c1ccc(O)cc1	17	-4	1	5	-3	/
N#C/C(=C\c1cccnc1)C(=O)Nc1ccc(O)cc1F	67*	-2	11	-19	23	11
CN(C)N=Nc1ccc(S(N)(=O)=O)cc1	4	0	3	3	4	/
O=C(Nc1cccc(Cl)c1)c1cc(N=Nc2ccc([N+](=O)[O-])cc2Cl)ccc1O	33*	16	22*	-8	16	70*
Nc1[nH]n(-c2ccccc2)c(=O)c1N=Nc1ccc2c(c1)OCCO2	30*	26	9	6	28	28
CCC1=NN(C(=O)c2ccc(Br)cc2)C(O)(c2ccccc2)C1 (stereo not drawn)	0	-5	-1	11	19	/
N#CC1=C(N)Oc2cc(N)ccc2C1c1ccccc1Cl (stereo not drawn)	30*	-1	1	0	3	-4
CN(C)c1ccc2nc3ccc(=[N+](C)C)cc-3sc2c1	31*	1	7	7	17	14
O=C(CNc1cccc2ccccc12)N/N=C/C(Br)=C/c1ccccc1	32*	10	7	3	22	3
CCOc1cc(S(=O)(=O)n2cc(-c3ccc(F)cc3)c(N)n2)cc(OCC)c1OCC	49*	-9	-2	7	-36	65*
COc1ccc(CC(=O)Nc2ccc(C)cc2S(=O)(=O)N2CCOCC2)cc1OC	4	/	7	/	/	/
CCCCCNC(=O)C(c1ccncc1)n1c(=O)c(-c2ccco2)nc2ccccc21 (stereo not drawn)	32*	/	7	-2	/	12
Nc1ccc2c(c1)N1CCN=C1S2	5	0	10	5	5	/
O=C(c1cc([N+](=O)[O-])ccc1Cl)N1CCN(c2ccc([N+](=O)[O-])cc2)CC1	40*	6	-1	-1	-5	-3
O=c1oc2ccccc2nc1/C=C(O)/C=C\c1ccccc1	33*	5	4	3	9	9
COc1cc(/C=C2/C(=O)NN(c3cccc(Cl)c3)C2=O)cc(OC)c1O	36*	18	9	2	6	16
SMILES	ABHD4 inh	DAGLB inhibitor	SIAE inh	TCR CD3 inh	HTRA1 inh	ABHD4 confirm
CCOC(=O)N1CCN(S(=O)(=O)c2ccc(C)cc2)CC1	-6	1	-3	1	-5	/
COc1ccc2c(c1)c1ccc3c(c1n2C)C(=O)C=CC3=O	67*	6	-23	7	23	68*
CCOC(=O)CC[C@H]1CC[C@]2(CCCN(C(=O)c3ccccc3)C2)O1	-1	/	-6	/	/	/
CCC(C)Sc1cc(-c2nc3ccccn3c2NC2CCCCC2)ccc1OC (stereo not drawn)	47*	-5	10	6	-21	45*
CCOC(=O)Nc1cc(=O)c([N+](=O)[O-])c(N)[nH]1	5	/	3	4	/	/
CC1(c2ccccc2)NC(=O)N(CC(=O)Nc2ccc(N3CCOCC3)cc2N2CCOCC2)C1=O (stereo not drawn)	-7	-1	5	-4	0	/
CCOC(=O)[C@]12CCCC=C1N(CCCOC)C(=O)[C@@H]2CC(=O)NCc1cccc2ccccc12	-2	/	-2	/	/	/
C[C@H](CO)N1C[C@H](C)[C@@H](CN(C)S(=O)(=O)c2ccc(F)cc2)Oc2cc(Br)ccc2S1(=O)=O	0	/	-5	2	/	/
CC(C)(C)C(=O)/C=C/Nc1ccccc1O	30*	-2	3	-1	8	1
S=C1NC2(CCCCC2)NN1c1ccccc1	7	-2	4	2	1	/
Cc1cc(C)nc(N2CCC(C(=O)N(C)CCc3ccccc3)CC2)n1	-11	/	1	/	/	/
CCC(=O)NC(c1cccs1)c1cc([N+](=O)[O-])c2cccnc2c1OC (stereo not drawn)	10	/	2	1	/	/
C[C@@H]1C[C@H]2[C@@H](Cc3ccccc3)C(=O)N3[C@H](c4ccccc4)[C@H](C)C[C@H]3[C@@H](Cc3ccccc3)C(=O)N2[C@@H]1c1ccccc1	50*	/	9	/	/	39*
Cc1ccc(C(=O)/C=C/c2ccc(-c3ccccc3[N+](=O)[O-])o2)cc1	36*	-1	-2	-8	13	-3
CCCCCc1ccc(OCCCC[n+]2ccc(C)cc2)c(CCCCC)c1	30*	1	7	7	24	36*
COc1ccc(NS(=O)(=O)c2ccc(C)c(C(=O)NNC(=O)c3ccccc3O)c2)cc1	-16	4	5	5	14	/
CC1=C(CCN2CCN(C3CCCC3)C(CCO)C2)C(C)(C)CCC1 (stereo not drawn)	61*	0	2	-2	-9	-12
CCCCNc1c(-c2ccc(OC)c(SC(C)CC)c2)nc2ccc(Cl)cn12 (stereo not drawn)	8	-8	-3	-2	1	/
COc1ccc(NC(=O)C(c2cc3c(cc2[N+](=O)[O-])OCO3)N(C)Cc2ccccc2)cc1 (stereo not drawn)	67*	-3	15	16	-23	-27
N#C/C(=C(/O)c1ccc2c(c1)OCO2)c1nc2cc(C(F)(F)F)ccc2s1	33*	5	2	1	-1	10
COc1ccc(-n2c(SCc3nc4ccccc4[nH]3)nc3ccccc3c2=O)cc1	1	/	-22	/	/	/
COc1cc(-n2c(C)nc3cc(C(=O)N4CCN(C(C)=O)CC4)ccc32)cc(OC)c1OC	3	/	-5	/	/	/
